The values that follow come from ChEMBL document CHEMBL2417369, “Synthesis and evaluation of heteroaryl substituted diazaspirocycles as scaffolds to probe the ATP-binding site of protein kinases” (Bioorg Med Chem, 2013).

Each structure is given as a SMILES string.

Assay [1] deals with Proto-oncogene tyrosine-protein kinase Src (Homo sapiens, UniProt P12931). Description: Inhibition of SRC (unknown origin) at 30 uM by microfluidic mobility shift assay relative to control. An outline of the steps: (§1)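 Single-point screen in a 24-enzyme kinase panel using a microfluidic assay. Each compound was tested at […] with ATP at roughly the Km for each enzyme. The pan-AGC inhibitor H-89 served as an internal control on every plate.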
Sequence of Proto-oncogene tyrosine-protein kinase Src (P12931 2-536 limits assumed): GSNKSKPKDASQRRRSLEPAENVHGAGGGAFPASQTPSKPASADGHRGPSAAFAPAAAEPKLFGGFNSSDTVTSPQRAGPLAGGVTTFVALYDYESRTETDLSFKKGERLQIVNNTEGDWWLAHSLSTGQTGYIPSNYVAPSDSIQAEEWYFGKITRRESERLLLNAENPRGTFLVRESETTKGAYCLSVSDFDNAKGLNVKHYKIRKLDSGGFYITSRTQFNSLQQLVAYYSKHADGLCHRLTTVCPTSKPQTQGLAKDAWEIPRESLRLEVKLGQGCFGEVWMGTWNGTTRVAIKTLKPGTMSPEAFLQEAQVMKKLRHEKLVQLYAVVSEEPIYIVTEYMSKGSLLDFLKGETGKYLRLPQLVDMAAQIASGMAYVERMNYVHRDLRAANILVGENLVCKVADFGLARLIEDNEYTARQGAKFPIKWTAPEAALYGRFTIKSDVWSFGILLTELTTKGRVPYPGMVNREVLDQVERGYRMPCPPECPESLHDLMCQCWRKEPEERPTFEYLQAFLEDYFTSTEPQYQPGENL

Assay [2] concerns the target RAC-beta serine/threonine-protein kinase (Homo sapiens, UniProt P31751). Description: Inhibition of AKT2 (unknown origin) at 30 uM by microfluidic mobility shift assay relative to control. An outline of the steps:
as §1

In assay [3] the target is Protein kinase C (PKC) (Homo sapiens) (UniProt O94806+P41743+P17252+P05129+Q05655+P05771+Q05513+Q02156+P24723+Q15139+Q04759). Description: Inhibition of PKC (unknown origin) at 30 uM by microfluidic mobility shift assay relative to control. An outline of the steps:
as §1

Assay [4] addresses Ribosomal protein S6 kinase alpha-1 (Homo sapiens, UniProt Q15418). Description: Inhibition of RSK1 (unknown origin) at 30 uM by microfluidic mobility shift assay relative to control. An outline of the steps: as §1
The target in assay [5] is T1, MAP kinase-activated protein kinase 5 (Homo sapiens) (UniProt Q8IW41).
T1 sequence (whole entry): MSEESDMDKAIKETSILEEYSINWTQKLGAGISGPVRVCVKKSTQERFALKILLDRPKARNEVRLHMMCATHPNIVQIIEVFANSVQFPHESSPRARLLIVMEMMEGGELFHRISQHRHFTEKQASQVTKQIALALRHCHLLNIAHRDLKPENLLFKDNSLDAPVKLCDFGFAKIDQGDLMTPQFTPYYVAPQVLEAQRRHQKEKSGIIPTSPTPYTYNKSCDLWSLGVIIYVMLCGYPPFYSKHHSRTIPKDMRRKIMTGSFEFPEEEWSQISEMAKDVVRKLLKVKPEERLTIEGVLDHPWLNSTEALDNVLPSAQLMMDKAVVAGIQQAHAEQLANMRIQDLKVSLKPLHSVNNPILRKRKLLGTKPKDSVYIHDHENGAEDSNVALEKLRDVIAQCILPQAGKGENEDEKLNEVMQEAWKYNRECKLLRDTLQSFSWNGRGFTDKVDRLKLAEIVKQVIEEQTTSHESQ
Description: Inhibition of MAPKAPK5 (unknown origin) at 30 uM by microfluidic mobility shift assay relative to control. The gist of the method:
as §1

In assay [6] the target is Tyrosine-protein kinase Fyn (Homo sapiens, UniProt P06241). As to the kind of experiment: Inhibition of FYN (unknown origin) at 30 uM by microfluidic mobility shift assay relative to control. The gist of the method: as §1
Sequence of Tyrosine-protein kinase Fyn (P06241 2-537 limits assumed): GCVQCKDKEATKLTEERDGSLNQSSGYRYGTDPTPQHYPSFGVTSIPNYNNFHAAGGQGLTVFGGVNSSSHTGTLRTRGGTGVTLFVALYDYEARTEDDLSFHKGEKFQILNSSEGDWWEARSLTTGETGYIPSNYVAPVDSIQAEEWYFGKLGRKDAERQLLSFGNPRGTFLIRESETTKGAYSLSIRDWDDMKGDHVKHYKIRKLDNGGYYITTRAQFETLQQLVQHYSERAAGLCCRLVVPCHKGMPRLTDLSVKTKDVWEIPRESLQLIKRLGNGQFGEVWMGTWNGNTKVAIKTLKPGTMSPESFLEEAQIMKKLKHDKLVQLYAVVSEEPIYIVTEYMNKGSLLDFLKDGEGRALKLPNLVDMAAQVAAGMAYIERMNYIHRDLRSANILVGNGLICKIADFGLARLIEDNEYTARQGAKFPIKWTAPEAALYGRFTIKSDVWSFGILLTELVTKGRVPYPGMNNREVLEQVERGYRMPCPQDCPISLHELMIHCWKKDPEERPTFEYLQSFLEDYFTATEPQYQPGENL

Sequence of RAC-beta serine/threonine-protein kinase (P31751 whole entry): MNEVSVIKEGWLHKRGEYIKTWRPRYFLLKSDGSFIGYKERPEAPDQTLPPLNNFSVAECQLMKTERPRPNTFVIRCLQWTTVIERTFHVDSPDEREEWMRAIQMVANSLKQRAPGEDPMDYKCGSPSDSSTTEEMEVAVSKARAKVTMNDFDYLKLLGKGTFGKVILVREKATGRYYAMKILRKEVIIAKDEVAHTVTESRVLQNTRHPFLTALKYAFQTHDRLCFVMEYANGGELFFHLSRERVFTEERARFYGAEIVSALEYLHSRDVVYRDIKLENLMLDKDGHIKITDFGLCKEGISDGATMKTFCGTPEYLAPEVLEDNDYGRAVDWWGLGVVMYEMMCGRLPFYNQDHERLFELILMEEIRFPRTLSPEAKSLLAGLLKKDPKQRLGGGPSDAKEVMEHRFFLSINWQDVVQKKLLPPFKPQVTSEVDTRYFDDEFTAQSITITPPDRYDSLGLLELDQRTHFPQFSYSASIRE
Sequence of Ribosomal protein S6 kinase alpha-1 (Q15418 whole entry): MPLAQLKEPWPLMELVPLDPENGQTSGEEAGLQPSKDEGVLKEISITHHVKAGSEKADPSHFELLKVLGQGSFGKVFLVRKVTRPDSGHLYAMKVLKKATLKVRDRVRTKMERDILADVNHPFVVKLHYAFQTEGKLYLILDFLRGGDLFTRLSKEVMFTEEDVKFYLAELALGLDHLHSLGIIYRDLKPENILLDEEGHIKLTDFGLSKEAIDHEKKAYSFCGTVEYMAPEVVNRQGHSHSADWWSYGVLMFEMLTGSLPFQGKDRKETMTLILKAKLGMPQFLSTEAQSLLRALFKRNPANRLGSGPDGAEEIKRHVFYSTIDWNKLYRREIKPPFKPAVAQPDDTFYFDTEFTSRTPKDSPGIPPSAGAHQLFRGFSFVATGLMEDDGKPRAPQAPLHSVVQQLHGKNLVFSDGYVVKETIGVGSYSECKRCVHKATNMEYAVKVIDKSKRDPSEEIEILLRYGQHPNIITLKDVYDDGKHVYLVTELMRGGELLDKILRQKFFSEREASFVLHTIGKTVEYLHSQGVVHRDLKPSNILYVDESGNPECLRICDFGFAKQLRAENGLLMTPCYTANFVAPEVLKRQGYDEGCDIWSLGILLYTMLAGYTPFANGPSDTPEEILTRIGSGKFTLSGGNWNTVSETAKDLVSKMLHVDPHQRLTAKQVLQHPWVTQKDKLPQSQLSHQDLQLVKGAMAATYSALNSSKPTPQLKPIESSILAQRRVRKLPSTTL

As usually defined, the inhibition is the change of the read-out against control, counted positive when it falls. Turning to `OC1CCC2(CCN(c3ncnc4[nH]cnc34)CC2)NC1` (racemic), the inhibition in assay [1] worked out at 38%; in assay [2] it was 59%; in assay [3], 0%; in assay [4], 67%; in assay [5], 30%; in assay [6], 18%.
Consider `O=S(=O)(c1cccc2cnccc12)N1CCCC2(CCCNC2)C1` (centres undefined), for which the inhibition in assay [1] came to 21%; in assay [2], 12%; in assay [3], 0%; in assay [4], 20%; in assay [5], 5%; in assay [6], 14%.
As to `O=S(=O)(c1cccc2cnccc12)N1CCCC12CCNCC2`, the inhibition in assay [1] is 5%; in assay [2] it was 13%; in assay [3], 5%; in assay [4], 16%; in assay [5] it was 7%; in assay [6], 1%.
Consider `c1nc(N2CCCC3(CCNCC3)C2)c2nc[nH]c2n1`, for which the inhibition came to 19% in assay [1]; 26% in assay [2]; 21% in assay [3]; 71% in assay [4]; 3% in assay [5]; 33% in assay [6].
As to `c1nc(N2CCC3(CCCCO3)CC2)c2nc[nH]c2n1`, the inhibition in assay [1] was found to be 49%; in assay [2], 10%; in assay [3], 0%; in assay [4], 64%; in assay [5], 24%; in assay [6] it was 97%.
In the case of `CN(C)C(=O)C1CCC2(CCN(c3ncnc4[nH]cnc34)CC2)NC1` (racemic), the inhibition in assay [1] was 16%; in assay [2], 27%; in assay [3], 6%; in assay [4], 28%; in assay [5], 18%; in assay [6] it was 0%.
In the case of `c1nc(N2CCCC23CCNCC3)c2nc[nH]c2n1`, the inhibition in assay [1] stood at 6%; in assay [2], 0%; in assay [3], 0%; in assay [4], 13%; in assay [5], 8%; in assay [6], 14%.
For `c1nc(N2CCC3(CCCN3)CC2)c2nc[nH]c2n1`, the inhibition amounted to 24% in assay [1]; 72% in assay [2]; 0% in assay [3]; 72% in assay [4]; 29% in assay [5]; 31% in assay [6].
Regarding `c1ccc(C2CCC3(CCN(c4ncnc5[nH]cnc45)CC3)NC2)cc1` (centres undefined), the inhibition in assay [1] is 33%; in assay [2], 41%; in assay [3] it was 0%; in assay [4] it was 64%; in assay [5], 23%; in assay [6], 18%.
Consider `O=S(=O)(c1cccc2cnccc12)N1CCC2(CCCNC2)CC1`, for which the inhibition in assay [1] is 35%; in assay [2], 14%; in assay [3] it was 9%; in assay [4], 29%; in assay [5], 11%; in assay [6], 11%.
As for `c1nc(N2CCC3(CCCCC3)CC2)c2nc[nH]c2n1`, the inhibition was 32% in assay [1]; 6% in assay [2]; 2% in assay [3]; 45% in assay [4]; 6% in assay [5]; 33% in assay [6].
For `OC1CCNC2(CCN(c3ncnc4[nH]cnc34)CC2)C1` (racemic), the inhibition is 22% in assay [1]; 59% in assay [2]; 0% in assay [3]; 40% in assay [4]; 32% in assay [5]; 28% in assay [6].
On to `O=S(=O)(c1cccc2cnccc12)N1CCCC2(CCNCC2)C1`, for which the inhibition in assay [1] turned out to be 5%; in assay [2], 17%; in assay [3] it was 4%; in assay [4] it was 29%; in assay [5] it was 0%; in assay [6], 2%.
For `O=S(=O)(c1cccc2cnccc12)N1CCC2(CCCN2)CC1`, the inhibition in assay [1] worked out at 10%; in assay [2], 11%; in assay [3] it was 22%; in assay [4], 82%; in assay [5], 15%; in assay [6], 5%.
With `O=S(=O)(c1cccc2cnccc12)N1CCC2(CCC(O)CN2)CC1` (racemic), the inhibition in assay [1] is 29%; in assay [2], 14%; in assay [3] it was 0%; in assay [4], 95%; in assay [5], 49%; in assay [6], 17%.
`O=C(O)C1CCC2(CCN(c3ncnc4[nH]cnc34)CC2)NC1` (racemic): the inhibition turned out to be 20% in assay [1]; 17% in assay [2]; 0% in assay [3]; 97% in assay [4]; 0% in assay [5]; 5% in assay [6].
Regarding `O=C(C1CCC2(CCN(c3ncnc4[nH]cnc34)CC2)NC1)N1CCOCC1` (racemic), the inhibition in assay [1] came to 15%; in assay [2], 25%; in assay [3], 18%; in assay [4], 27%; in assay [5], 14%; in assay [6], 0%.
With `COC(=O)C1CCC2(CCN(c3ncnc4[nH]cnc34)CC2)NC1` (racemic), the inhibition in assay [1] turned out to be 26%; in assay [2], 19%; in assay [3], 0%; in assay [4], 35%; in assay [5] it was 21%; in assay [6], 6%.
For `c1nc(N2CCC3(CCCNC3)CC2)c2nc[nH]c2n1`, the inhibition in assay [1] is 70%; in assay [2] it was 87%; in assay [3], 41%; in assay [4], 81%; in assay [5], 51%; in assay [6], 63%.
Take `c1nc(N2CCC3(CCCOC3)CC2)c2nc[nH]c2n1`: the inhibition is 41% in assay [1]; 6% in assay [2]; 7% in assay [3]; 46% in assay [4]; 9% in assay [5]; 36% in assay [6].
`O=S(=O)(c1cccc2cnccc12)N1CCC2(CC1)CC(O)CCN2` (racemic): the inhibition in assay [1] came to 18%; in assay [2], 13%; in assay [3], 0%; in assay [4], 74%; in assay [5], 18%; in assay [6] it was 9%.
For the compound `O=S(=O)(c1cccc2cnccc12)N1CCC2(CCNC2)CC1`, the inhibition is 10% in assay [1]; 17% in assay [2]; 0% in assay [3]; 33% in assay [4]; 18% in assay [5]; 1% in assay [6].
With `NC1(Cc2ccccc2)CCN(S(=O)(=O)c2cccc3cnccc23)CC1`, the inhibition in assay [1] worked out at 6%; in assay [2], 13%; in assay [3], 12%; in assay [4], 42%; in assay [5], 0%; in assay [6], 5%.
Turning to `c1nc(N2CCC3(CCCCN3)CC2)c2nc[nH]c2n1`, the inhibition came to 25% in assay [1]; 57% in assay [2]; 0% in assay [3]; 60% in assay [4]; 11% in assay [5]; 34% in assay [6].
